Data taken from paper PMC9574854 (Journal of Medicinal Chemistry, 2022).
Blank lines part the entries; values can stand above or below the compound they belong to.

How the values were obtained:
[1] = target: T1, PfPK6 (Plasmodium falciparum, UniProt Q8IDW1); experiment: KinaseSeeker split luciferase assay on PfPK6; format: biochemical; conditions: for remaining activity at 1 µM: read-out: PfPK6 PoC@1 μM; for activity on PfPK6, in words: screen at 1 μM; for LE PfPK6 (ligand efficiency): PfPK6 pIC50/number of heavy atoms in the molecule; for selectivity (preference) for PfPK6 over PfGSK3: ratio of IC50 values
T1 sequence (Q8IDW1 1-305): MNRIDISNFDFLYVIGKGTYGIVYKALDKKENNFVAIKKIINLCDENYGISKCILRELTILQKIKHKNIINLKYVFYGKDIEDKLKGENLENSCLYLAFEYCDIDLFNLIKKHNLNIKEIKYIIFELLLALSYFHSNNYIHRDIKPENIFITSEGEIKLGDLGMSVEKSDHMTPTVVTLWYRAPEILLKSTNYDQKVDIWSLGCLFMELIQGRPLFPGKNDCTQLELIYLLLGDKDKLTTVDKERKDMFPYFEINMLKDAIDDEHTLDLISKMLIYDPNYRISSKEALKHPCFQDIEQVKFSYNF

[2] = target: T2, PfGSK3 (Plasmodium falciparum, UniProt O77344); experiment: KinaseSeeker split luciferase assay on PfGSK3; format: biochemical; conditions: for activity on PfGSK3, in words: screen at 1 μM; for fold increase in potency on PfGSK3: compared to IKK16
T2 sequence (O77344 1-440): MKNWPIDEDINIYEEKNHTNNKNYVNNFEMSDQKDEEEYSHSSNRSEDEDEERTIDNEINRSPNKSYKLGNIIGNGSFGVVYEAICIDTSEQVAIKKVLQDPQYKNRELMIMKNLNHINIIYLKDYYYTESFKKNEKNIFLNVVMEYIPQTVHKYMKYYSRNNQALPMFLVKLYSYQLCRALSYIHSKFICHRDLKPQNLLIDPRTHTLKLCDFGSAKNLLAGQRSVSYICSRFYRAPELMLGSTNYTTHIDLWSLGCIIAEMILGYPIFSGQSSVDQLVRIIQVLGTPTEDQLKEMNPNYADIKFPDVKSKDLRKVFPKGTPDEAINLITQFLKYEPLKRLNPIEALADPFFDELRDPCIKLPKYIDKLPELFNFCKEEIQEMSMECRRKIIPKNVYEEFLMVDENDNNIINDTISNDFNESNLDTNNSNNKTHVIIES
Procedure, shortened: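 Split-luciferase binding assay: lysate with Cfluc-PfGSK3 fusion plus Fos-Nfluc, incubated 2 h with test compound in DMSO (or DMSO control) and a kinase-specific probe. Luminescence was read immediately after luciferin reagent. % inhibition = (control − sample)/control × 100. Compounds were first counter-screened against split luciferase, then screened at 1 μM.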

[3] = tested on: 468 human kinases; experiment: DiscoverX KINOMEscan panel, selectivity score; format: binding; conditions: for no. of kinase hits: 1 μM, 468 human kinases, PoC ≤10% (>90% inhibition); for reduction in selectivity: S10 (1 μM) compared to IKK16
[4] = tested on: HepG2 cells; experiment: HepG2 CellTiter-Glo cytotoxicity assay; format: cell-based, human; conditions: HepG2, 2 μM
Procedure, shortened: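 HepG2 cells were grown in DMEM with 10% FBS, 1% NEAA and 1% L-glutamine, without antibiotics. They were seeded at 4000 cells/well and left overnight at 37 °C, 5% CO₂. Test compound was added at 200 nM or 2 μM, in quadruplicate, with DMSO held constant, for 48 h. Viability was read by CellTiter-Glo 2 luminescence. % viability is the average of two experiments.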

[5] = in words; cited from earlier work
[6] = rats, in words; cited from earlier work
[7] = tested on: Pf3D7; conditions: read-out: Pf3D7 blood stage EC50; blood stage proliferation; cited from earlier work
[8] = tested on: PfCDPK1; conditions: read-out: PfCDPK1 IC50; cited from earlier work

Compound: c1ccc(Nc2nccc(-c3cc4ccccc4s3)n2)cc1 [Compound 4a, 4-(Benzo[b]thiophen-2-yl)-N-phenylpyrimidin-2-amine]
remaining activity at 1 µM [1]: 100% | activity on PfPK6, in words [1]: failed to inhibit | activity on PfGSK3, in words [2]: failed to inhibit

Compound: Clc1cccc(Nc2nccc(-c3cc4ccccc4s3)n2)c1 [Compound 4c, 4-(Benzo[b]thiophen-2-yl)-N-(3-chlorophenyl)pyrimidin-2-amine]
remaining activity at 1 µM [1]: 100%

Compound: Clc1ccccc1Nc1nccc(-c2cc3ccccc3s2)n1 [Compound 4d, 4-(Benzo[b]thiophen-2-yl)-N-(2-chlorophenyl)pyrimidin-2-amine]
remaining activity at 1 µM [1]: 100%

Compound: COc1cccc(Nc2nccc(-c3cc4ccccc4s3)n2)c1 [Compound 4f, 4-(Benzo[b]thiophen-2-yl)-N-(3-methoxyphenyl)pyrimidin-2-amine]
remaining activity at 1 µM [1]: 100%

Compound: COc1ccccc1Nc1nccc(-c2cc3ccccc3s2)n1 [Compound 4g, 4-(Benzo[b]thiophen-2-yl)-N-(2-methoxyphenyl)pyrimidin-2-amine]
remaining activity at 1 µM [1]: 100%

Compound: c1ccc(CNc2nccc(-c3cc4ccccc4s3)n2)cc1 [Compound 4h, 4-(Benzo[b]thiophen-2-yl)-N-benzylpyrimidin-2-amine]
remaining activity at 1 µM [1]: 100% | activity on PfPK6, in words [1]: inactive | activity on PfGSK3, in words [2]: inactive

Compound: O=C(O)c1ccc(Nc2nccc(-c3cc4ccccc4s3)n2)cc1 [Compound 6, 4-((4-(Benzo[b]thiophen-2-yl)pyrimidin-2-yl)amino)benzoic acid]
remaining activity at 1 µM [1]: 100%

Compound: O=C(c1ccc(Nc2nccc(-c3cc4ccccc4s3)n2)cc1)N1CCC(N2CCCCC2)CC1 [Compound 9b, [1,4′-Bipiperidin]-1′-yl(4-((4-(benzo[b]thiophen-2-yl)pyrimidin-2-yl)amino)phenyl)methanone]
fold increase in potency on PfPK6 ([1]; compared to IKK16): ~4 fold

Compound: CN1CCN(CCCNC(=O)c2ccc(Nc3nccc(-c4cc5ccccc5s4)n3)cc2)CC1 [Compound 9f, 4-((4-(Benzo[b]thiophen-2-yl)pyrimidin-2-yl)amino)-N-(3-(4-methylpiperazin-1-yl)propyl)benzamide]
fold increase in potency on PfPK6 ([1]; compared to IKK16): ~3 fold | fold increase in potency on PfGSK3 [2]: 2 fold

Compound: O=C(NCCCN1CCOCC1)c1ccc(Nc2nccc(-c3cc4ccccc4s3)n2)cc1 [Compound 9g, 4-((4-(Benzo[b]thiophen-2-yl)pyrimidin-2-yl)amino)-N-(3-morpholinopropyl)benzamide]
no. of kinase hits [3]: 32

Compound: O=C(NC1CC1)c1ccc(Nc2nccc(-c3cc4ccccc4s3)n2)cc1 [Compound 9j, 4-((4-(Benzo[b]thiophen-2-yl)pyrimidin-2-yl)amino)-N-cyclopropylbenzamide]
fold increase in potency on PfGSK3 [2]: roughly 2 fold

Compound: Cn1cc(NC(=O)c2ccc(Nc3nccc(-c4cc5ccccc5s4)n3)cc2)cn1 [Compound 9k, 4-((4-(Benzo[b]thiophen-2-yl)pyrimidin-2-yl)amino)-N-(1-methyl-1H-pyrazol-4-yl)benzamide]
activity on PfPK6, in words [1]: no activity | activity on PfGSK3, in words [2]: no activity

Compound: Cc1cn2c(-c3ccnc(NCC4CC4)n3)c(-c3ccc(F)c(NS(C)(=O)=O)c3)nc2cc1CN(C)C [ML10]
EC50 [7]: 2.1 nM

Compound: N[C@H]1CC[C@H](Nc2nc(Nc3ccc(C(=O)N4CCCCC4)cc3)c3ncn(-c4cccc(F)c4)c3n2)CC1 [Purfalcamine]
IC50 [8]: 17 nM

Further lines, with some results ahead:

activity on PfGSK3, in words [2]: inactivity
Compound: O=C(c1ccc(Nc2nccc(-c3cccs3)n2)cc1)N1CCC(N2CCCC2)CC1 [Compound 18c, (4-(Pyrrolidin-1-yl)piperidin-1-yl)(4-((4-(thiophen-2-yl)pyrimidin-2-yl)amino)phenyl)methanone]

fold decrease in potency on PfPK6 ([1]; compared to thiophene 18c): more than 3 fold | activity on PfGSK3, in words [2]: inactive
Compound: O=C(c1ccc(Nc2nccc(-c3ccco3)n2)cc1)N1CCC(N2CCCC2)CC1 [Compound 18e, (4-((4-(Furan-2-yl)pyrimidin-2-yl)amino)phenyl)(4-(pyrrolidin-1-yl)piperidin-1-yl)methanone]

LE PfPK6 (ligand efficiency) [1]: 0.30
Compound: O=C(c1ccc(Nc2nccc(-c3ccc(Cl)s3)n2)cc1)N1CCC(N2CCCC2)CC1 [Compound 18j, (4-((4-(5-Chlorothiophen-2-yl)pyrimidin-2-yl)amino)phenyl)(4-(pyrrolidin-1-yl)piperidin-1-yl)methanone]

activity on PfGSK3, in words [2]: inactive
Compound: O=C(c1ccc(Nc2nccc(-c3ccc(-c4ccccc4)s3)n2)cc1)N1CCC(N2CCCC2)CC1 [Compound 18k, (4-((4-(5-Phenylthiophen-2-yl)pyrimidin-2-yl)amino)phenyl)(4-(pyrrolidin-1-yl)piperidin-1-yl)methanone]

fold increase in potency on PfPK6 ([1]; compared to its alcohol counterpart (18l)): ~2 fold
Compound: O=C(c1ccc(Nc2nccc(-c3ccc(COCC(F)(F)F)s3)n2)cc1)N1CCC(N2CCCC2)CC1 [Compound 18m, (4-(Pyrrolidin-1-yl)piperidin-1-yl)(4-((4-(5-((2,2,2-trifluoroethoxy)methyl)thiophen-2-yl)pyrimidin-2-yl)amino)phenyl)methanone]

no. of kinase hits [3]: 100 | fold increase in potency on PfPK6 ([1]; compared to IKK16): 9 fold | selectivity (preference) for PfPK6 over PfGSK3 [1]: ~16 fold
Compound: Cc1cnc(Nc2ccc(C(=O)N3CCC(N4CCCC4)CC3)cc2)nc1-c1cc2ccccc2s1 [Compound 18n, (4-((4-(Benzo[b]thiophen-2-yl)-5-methylpyrimidin-2-yl)amino)phenyl)(4-(pyrrolidin-1-yl)piperidin-1-yl)methanone]
reduction in selectivity [3]: ~2 fold | more cytotoxicity than IKK16 [4]: ~40%

no. of kinase hits [3]: 88 | fold increase in potency on PfPK6 ([1]; compared to IKK16): 20 fold | selectivity (preference) for PfPK6 over PfGSK3 [1]: 9 fold
Compound: O=C(c1ccc(Nc2ncc(Cl)c(-c3cc4ccccc4s3)n2)cc1)N1CCC(N2CCCC2)CC1 [Compound 18r, (4-((4-(Benzo[b]thiophen-2-yl)-5-chloropyrimidin-2-yl)amino)phenyl)(4-(pyrrolidin-1-yl)piperidin-1-yl)methanone]
reduction in selectivity [3]: ~2 fold

activity on PfGSK3, in words [2]: did not reach our threshold
Compound: Cc1ccc(-c2nc(Nc3ccc(C(=O)N4CCC(N5CCCC5)CC4)cc3)ncc2C)s1 [Compound 23a, (4-((5-Methyl-4-(5-methylthiophen-2-yl)pyrimidin-2-yl)amino)phenyl)(4-(pyrrolidin-1-yl)piperidin-1-yl)methanone]

no. of kinase hits [3]: 103
Compound: O=C(c1ccc(Nc2ncc(Cl)c(-c3ccc(Cl)s3)n2)cc1)N1CCC(N2CCCC2)CC1 [Compound 23d, (4-((5-Chloro-4-(5-chlorothiophen-2-yl)pyrimidin-2-yl)amino)phenyl)(4-(pyrrolidin-1-yl)piperidin-1-yl)methanone]

no. of kinase hits [3]: 64 | reduction of promiscuity (kinase hits) ([3]; compared to 23d, from 103 to 64 kinase hits): ~40% | IC50 [2]: < 100 nM
Compound: O=C(NCCCN1CCOCC1)c1ccc(Nc2ncc(Cl)c(-c3ccc(Cl)s3)n2)cc1 [Compound 23e, 4-((5-Chloro-4-(5-chlorothiophen-2-yl)pyrimidin-2-yl)amino)-N-(3-morpholinopropyl)benzamide]

IC50 [2]: < 100 nM
Compound: Cc1ccc(-c2nc(Nc3ccc(C(=O)NCCCN4CCOCC4)cc3)ncc2Cl)s1 [Compound 23f, 4-((5-Chloro-4-(5-methylthiophen-2-yl)pyrimidin-2-yl)amino)-N-(3-morpholinopropyl)benzamide]

activity on PfGSK3, in words [2]: did not show significant activity
Compound: Cc1cnc(Nc2ccc(C(=O)NCCCN3CCOCC3)cc2)nc1-c1ccc(Cl)s1 [Compound 23g, 4-((4-(5-Chlorothiophen-2-yl)-5-methylpyrimidin-2-yl)amino)-N-(3-morpholinopropyl)benzamide]

no. of kinase hits [3]: 41 | LE PfPK6 (ligand efficiency) [1]: 0.26
Compound: O=C(c1ccc(Nc2nccc(-c3cc4ccccc4s3)n2)cc1)N1CCC(N2CCCC2)CC1 [IKK16, reference compound]
toxicity in a resazurin-based cell viability assay [5]: low toxicity | oral bioavailability [6]: orally bioavailable
